Reference: ChEMBL document CHEMBL3864172, “New Peptidomimetic Boronates for Selective Inhibition of the Chymotrypsin-like Activity of the 26S Proteasome” (ACS Med Chem Lett, 2016)
The source made the active and inactive calls. The calls are words filed in the database; no cut-off is given here.

Tests used:
[1] = Cytotoxicity against human MCF10A cells harboring wild type p53 assessed as reduction in cell viability after 48 hrs by 7AAD-staining based FACS analysis; assay type: toxicity, MCF-10A; settings: for CC50 at 48 h: MCF10A cells harboring wild type p53, read-out: LD50; for Activity: mcf-10a, 48 h
Method in brief: (§1)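 Cells were exposed for 48 h to compound titrations from 0 to 5000 nM. Cell death was read out by 7AAD staining, and the LD50 was taken from dose-response curves. n=3.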

[2] = molecular target: T1, Proteasome subunit beta type-8 (Mus musculus, UniProt P28063); test: Inhibition of chymotrypsin like activity of mouse spleen 20S proteasome beta5i subunit using Suc-Leu-Leu-Val-Tyr-AMC as substrate preincubated for 15 mins followed by substrate addition measured after 2 hrs by fluorescence-based assay
T1 sequence (P28063 whole entry): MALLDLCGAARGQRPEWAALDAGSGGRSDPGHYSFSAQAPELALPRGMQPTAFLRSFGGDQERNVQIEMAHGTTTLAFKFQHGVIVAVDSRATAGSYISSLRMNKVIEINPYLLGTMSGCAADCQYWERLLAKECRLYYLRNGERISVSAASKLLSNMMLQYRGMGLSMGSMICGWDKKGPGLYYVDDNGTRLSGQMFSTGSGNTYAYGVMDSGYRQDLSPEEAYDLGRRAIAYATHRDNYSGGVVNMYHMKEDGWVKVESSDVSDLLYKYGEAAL

[3] = test system: MCF7; test: (§2) Cytotoxicity against human MCF7 cells harboring wild type p53 assessed as reduction in cell viability after 48 hrs by 7AAD-staining based FACS analysis; assay type: functional; method in brief: as §1
[4] = as §2; assay type: functional; settings: MCF7, 48 h, read-out: LD50 (the source's name); method in brief: as §1
[5] = Inhibition of chymotrypsin like activity of rabbit 20S proteasome using Suc-Leu-Leu-Val-Tyr-AMC as substrate preincubated for 15 mins followed by substrate addition measured after 2 hrs by fluorescence-based assay; parameters: species or system Oryctolagus cuniculus
[6] = (§3) Cytotoxicity against human RD-ES cells harboring p53 mutant assessed as reduction in cell viability after 48 hrs by 7AAD-staining based FACS analysis; assay type: functional; settings: read-out: LD50 (the source's name); method in brief: as §1
[7] = test system: RD-ES; test: as §3; assay type: functional; method in brief: as §1
[8] = test system: MDA-MB-468; test: Inhibition of 26S proteasome in human MDA-MB-468 cells assessed as accumulation of high molecular weight polyubiquitin-conjugated proteins at 35 nM after 4 hrs by Western blot analysis; assay type: cell-based
[9] = (§4) Cytotoxicity against human KGN cells harboring wild type p53 assessed as reduction in cell viability after 48 hrs by 7AAD-staining based FACS analysis; assay type: functional; settings: read-out: LD50 (the source's name); method in brief: as §1
[10] = test system: KGN; test: as §4; assay type: functional; method in brief: as §1
[11] = Selectivity ratio of LD50 for human SKOV3 cells to LD50 for human KGN cells; assay type: functional
[12] = (§5) Cytotoxicity against human WE68 cells harboring wild type p53 assessed as reduction in cell viability after 48 hrs by 7AAD-staining based FACS analysis; assay type: functional; settings: WE68, 48 h, read-out: LD50 (the source's name); method in brief: as §1
[13] = test system: WE68; test: as §5; assay type: functional; method in brief: as §1
[14] = Cytotoxicity against human LCL cells harboring wild type p53 assessed as reduction in cell viability after 48 hrs by 7AAD-staining based FACS analysis; assay type: toxicity; settings: for CC50 at 48 h: LCL cells harboring wild type p53, read-out: LD50; for Activity: lcl, 48 h; method in brief: as §1
[15] = Cytotoxicity against HNDF cells harboring wild type p53 assessed as reduction in cell viability after 48 hrs by 7AAD-staining based FACS analysis; assay type: toxicity; settings: human; for CC50 at 48 h: HNDF cells harboring wild type p53, read-out: LD50; for Activity: hndf, 48 h; method in brief: as §1
[16] = test system: U-266; test: Selectivity ratio of LD50 for human U266 cells to LD50 for human NCI-H929 cells; assay type: functional
[17] = Inhibition of trypsin like activity of rabbit 20S proteasome using Bz-Val-Gly-Arg-AMC as substrate preincubated for 15 mins followed by substrate addition measured after 2 hrs by fluorescence-based assay; parameters: species or system Oryctolagus cuniculus
[18] = (§6) Cytotoxicity against human MDA-MB-468 cells harboring mutant p53 assessed as reduction in cell viability after 48 hrs by 7AAD-staining based FACS analysis; assay type: functional; settings: MDA-MB-468, 48 h, read-out: LD50 (the source's name); method in brief: as §1
[19] = test system: MDA-MB-468; test: as §6; assay type: functional; method in brief: as §1
[20] = (§7) Cytotoxicity against human NCI-H929 cells harboring wild type p53 assessed as reduction in cell viability after 48 hrs by 7AAD-staining based FACS analysis; assay type: functional; settings: NCI-H929, 48 h, read-out: LD50 (the source's name); method in brief: as §1
[21] = test system: NCI-H929; test: as §7; assay type: functional; method in brief: as §1
[22] = Cytotoxicity against human IMR90 cells harboring wild type p53 assessed as reduction in cell viability after 48 hrs by 7AAD-staining based FACS analysis; assay type: toxicity, IMR-90; settings: for CC50 at 48 h: IMR90 cells harboring wild type p53, read-out: LD50; for Activity: imr-90, 48 h; method in brief: as §1
[23] = species on record: Oryctolagus cuniculus; test: Selectivity ratio of IC50 for caspase like activity of rabbit 20S proteasome to IC50 for chymotrypsin like activity of rabbit 20S proteasome
[24] = Inhibition of caspase like activity of rabbit 20S proteasome using Ac-nLPnLD-AMC as substrate preincubated for 15 mins followed by substrate addition measured after 2 hrs by fluorescence-based assay; parameters: species or system Oryctolagus cuniculus
[25] = (§8) Cytotoxicity against p53 deficient human SKOV3 cells assessed as reduction in cell viability after 48 hrs by 7AAD-staining based FACS analysis; assay type: functional; settings: SK-OV-3, 48 h, read-out: LD50 (the source's name); method in brief: as §1
[26] = test system: SK-OV-3; test: as §8; assay type: functional; method in brief: as §1
[27] = (§9) Cytotoxicity against human U266 cells harboring mutant p53 assessed as reduction in cell viability after 48 hrs by 7AAD-staining based FACS analysis; assay type: functional; settings: U-266, 48 h, read-out: LD50 (the source's name); method in brief: as §1
[28] = test system: U-266; test: as §9; assay type: functional; method in brief: as §1
[29] = Inhibition of bovine alpha chymotrypsin using Ala-Ala-Phe-7-AMC as substrate measured for 10 mins by spectrophotometric analysis; parameters: species or system Bos taurus
Method in brief: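 Enzyme was bovine α-chymotrypsin. Compounds were tested up to a top concentration of 25000 nM. Ki values are the mean of three separate experiments, with variation between experiments below ±10%.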

[30] = test system: MCF7; test: Inhibition of 26S proteasome in human MCF7 cells assessed as accumulation of high molecular weight polyubiquitin-conjugated proteins at 35 nM after 4 hrs by Western blot analysis; assay type: cell-based
[31] = Inhibition of chymotrypsin like activity of rabbit 20S proteasome using Suc-LLVY-AMC as substrate preincubated for 15 mins followed by substrate addition measured after 2 hrs by microplate-fluorometric analysis; parameters: species or system Oryctolagus cuniculus

| Compound | CC50 at 48 h [1] | Activity [1] | IC50 [2] | Activity [3] | CC50 [4] | IC50 [5] | CC50 [6] | Activity [7] | CC50 [9] | CC50 [12] | CC50 at 48 h [15] | IC50 [17] | CC50 [18] | CC50 [20] | CC50 at 48 h [22] | Ratio IC50 [23] | IC50 [24] | CC50 [25] | CC50 [27] | Ki [29] | also measured |
| --- | --- | --- | --- | --- | --- | --- | --- | --- | --- | --- | --- | --- | --- | --- | --- | --- | --- | --- | --- | --- | --- |
| CC[C@H](C)[C@H](NC(=O)[C@H](CCCCN=[N+]=[N-])NC(=O)OCc1ccccc1)C(=O)N[C@@H](CC(C)C)B1O[C@@H]2C[C@@H]3C[C@@H](C3(C)C)[C@]2(C)O1 | 5000 nM | Dose-dependent effect | 118 nM | Dose-dependent effect | 1500 nM | 14.1 nM | 35 nM | Dose-dependent effect | 65 nM | 35 nM | 500 nM | > 25000 nM | 30 nM | 6.4 nM | 200 nM | 113 | 1600 nM | 370 nM | 15 nM | > 25000 nM | polyubiquitin accumulation (active/inactive) [8]: Active; Activity [10]: Dose-dependent effect; Selectivity ratio [11]: 5; Activity [13]: Dose-dependent effect; CC50 at 48 h [14]: 30 nM; Activity [14]: Dose-dependent effect; Activity [15]: Dose-dependent effect; Selectivity ratio [16]: 2; Activity [19]: Dose-dependent effect; Activity [21]: Dose-dependent effect; Activity [22]: Dose-dependent effect; Activity [26]: Dose-dependent effect; Activity [28]: Dose-dependent effect; Polyubiquitin-conjugate accumulation [30]: Active |
| C#CCOc1ccc(C[C@@H](C=O)NC(=O)[C@@H](NC(=O)[C@H](CCCCN=[N+]=[N-])NC(=O)OCc2ccccc2)[C@H](C)CC)cc1 | – | – | – | – | – | – | – | – | – | – | – | – | – | – | – | – | – | – | – | – | IC50 [31]: 21 nM |
| CC(C)C[C@H](NC(=O)[C@H](Cc1ccccc1)NC(=O)c1cnccn1)B(O)O [BORTEZOMIB] | 1500 nM | – | 16.8 nM | – | 9800 nM | 34.6 nM | 40 nM | – | 180 nM | 100 nM | 480 nM | > 25000 nM | 37 nM | 6.6 nM | 130 nM | – | 108 nM | 1600 nM | 18 nM | 1820 nM | polyubiquitin accumulation (active/inactive) [8]: Active; CC50 at 48 h [14]: 20 nM; Polyubiquitin-conjugate accumulation [30]: Active |
| CC[C@H](C)[C@H](NC(=O)[C@H](CCCCN=[N+]=[N-])NC(=O)OCc1ccccc1)C(=O)N[C@@H](Cc1ccccc1)B1O[C@@H]2C[C@@H]3C[C@@H](C3(C)C)[C@]2(C)O1 | 1250 nM | Dose-dependent effect | 13.8 nM | Dose-dependent effect | 79 nM | 21 nM | 33 nM | Dose-dependent effect | 48 nM | 14 nM | 60 nM | > 25000 nM | 24 nM | 12 nM | 8 nM | 117 | 2450 nM | 46 nM | 14 nM | 7130 nM | Activity [10]: Dose-dependent effect; Activity [13]: Dose-dependent effect; Activity [14]: Dose-dependent effect; Activity [15]: Dose-dependent effect; Activity [19]: Dose-dependent effect; Activity [21]: Dose-dependent effect; Activity [22]: Dose-dependent effect; Activity [26]: Dose-dependent effect; Activity [28]: Dose-dependent effect |
| C=CCOc1ccc(CCC(=O)c2ccc(C(=O)N[C@@H](Cc3ccc(OCC=C)cc3)C(=O)N[C@@H](CC(C)C)B3O[C@@H]4C[C@@H]5C[C@@H](C5(C)C)[C@]4(C)O3)[nH]2)cc1 | 9000 nM | Dose-dependent effect | 483 nM | Dose-dependent effect | 3000 nM | 20.9 nM | 65 nM | Dose-dependent effect | 180 nM | 65 nM | 1080 nM | > 25000 nM | 50 nM | 9 nM | 150 nM | 200 | 4180 nM | 1500 nM | 29 nM | > 25000 nM | polyubiquitin accumulation (active/inactive) [8]: Active; Activity [10]: Dose-dependent effect; Selectivity ratio [11]: 5; Activity [13]: Dose-dependent effect; CC50 at 48 h [14]: 90 nM; Activity [14]: Dose-dependent effect; Activity [15]: Dose-dependent effect; Selectivity ratio [16]: 2; Activity [19]: Dose-dependent effect; Activity [21]: Dose-dependent effect; Activity [22]: Dose-dependent effect; Activity [26]: Dose-dependent effect; Activity [28]: Dose-dependent effect; Polyubiquitin-conjugate accumulation [30]: Active |
| C=CCOc1ccc(CCC(=O)c2ccc(C(=O)N[C@@H](Cc3ccc(OCC=C)cc3)C(=O)N[C@@H](Cc3ccccc3)B3O[C@@H]4C[C@@H]5C[C@@H](C5(C)C)[C@]4(C)O3)[nH]2)cc1 | – | – | 113 nM | – | – | 104 nM | – | – | – | – | – | > 25000 nM | – | – | – | 32.1 | 3340 nM | – | – | 1310 nM | – |
